Legend:
[1] = target: Aldo-keto reductase family 1 member B1 (Rattus norvegicus, UniProt P07943); assay: Inhibition of aldose reductase in rat lenses
In short: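 Activity read spectrophotometrically as NADPH oxidation. Five concentrations; IC50 by least-squares fit of linear portion of log(dose)–response curve; triplicate.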

[2] = DPPH radical scavenging activity; assay type: functional
In short: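 Compound in ethanol mixed with ethanolic DPPH; final 0.2–0.0125 mM compound, 0.2 mM DPPH. Absorbance loss at 517 nm followed. IC50 from nine concentrations at 270 min steady state; EC50 = IC50/[DPPH]. Initial rate from linear absorbance decrease over first 30 s at equimolar 0.2 mM. Triplicate.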

[3] = Antioxidant activity assessed as inhibition of DOPC liposomes; assay type: functional
In short: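 Unilamellar DOPC liposomes (final 0.8 mM) in 20 mM phosphate buffer pH 7.4 incubated with test compound (10–300 µM) and AAPH initiator (final 10 mM), 50 °C, 80 min. Lipid hydroperoxides extracted with CHCl₃/MeOH (2:1) containing BHT, measured by thiocyanate method at 500 nm against cumene hydroperoxide calibration. IC50 by least-squares fit of linear part of semilog % inhibition plot; triplicate.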

Jejunum [4] = assay: Apparent permeability from mucosal to serosal side in Wistar rat jejunum; assay type: functional, tissue-based
In short: (§1)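 Jejunum from starved male Wistar rats (250–320 g), 1 cm² exposed, in side-by-side diffusion chambers; 25 min preincubation. Donor: 0.479 mM compound, 10 µM fluorescein paracellular marker, glucose or mannitol in Ringer buffer, applied mucosal (M–S) or serosal (S–M). Acceptor sampled every 25 min to 175 min. Viability checked by PD, Isc, TEER. HPLC-UV 220 nm, fluorescein by fluorescence. Papp calculated.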

Jejunum [5] = assay: Apparent permeability from serosal to mucosal side in Wistar rat jejunum; assay type: functional, tissue-based; in short: as §1
Jejunum [6] = assay: Ratio of permeability from serosal to mucosal over mucosal to serosal side of the Wistar rat jejunum

SMILES | IC50 [1] | IC50 [2] | IC50 [3] | permeability (Jejunum [4]) | permeability (Jejunum [5]) | Ratio (Jejunum [6])
Cc1c(C)c2c(c(C)c1O)CCC(C)(C(=O)O)O2 (centres undefined) [TROLOX] |  | 37 µM | 93.5 µM |  |  | 
Nc1ccc(S(=O)(=O)Nc2cc(F)c(O)c(F)c2)cc1 | 14.1 µM |  |  |  |  | 
CC(/C=C1\SC(=S)N(CC(=O)O)C1=O)=C\c1ccccc1 |  |  |  | 4.34 ×10⁻⁶ cm/s | 10.9 ×10⁻⁶ cm/s | 2.5
O=S(=O)(Nc1cc(F)c(O)c(F)c1)c1ccccc1 | 32.9 µM | 49 µM | 95.9 µM | 6.34 ×10⁻⁶ cm/s | 2.91 ×10⁻⁶ cm/s | 0.46

More lines, main results first:

IC50 [1] | SMILES | IC50 [2] | IC50 [3] | permeability (Jejunum [4]) | permeability (Jejunum [5]) | Ratio (Jejunum [6])
15.5 µM | COc1ccc(S(=O)(=O)Nc2cc(F)c(O)c(F)c2)cc1 |  |  |  |  | 
44.4 µM | O=[N+]([O-])c1ccc(S(=O)(=O)Nc2cc(F)c(O)c(F)c2)cc1 |  |  |  |  | 

Reference: ChEMBL document CHEMBL1157151, “Design and synthesis of N-(3,5-difluoro-4-hydroxyphenyl)benzenesulfonamides as aldose reductase inhibitors” (Bioorg Med Chem, 2008)
